B1: tRNA (parent)
chain: GUUCCGUUGGCGUAAUGGUAACGCGUCUCCCUCCUAAGGAGAAGACUGCGGGUUCGAGUCCCGUACGGAACG

This sample holds only a part of the variants without activity.

This series covers variants of B1. The series is described as follows: yeast fitness relative to wild type (ratio to wild type); higher = fitter; tRNA-Arg(CCU), competitive growth, 37 C, YPD. Put shortly: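 Amplicons of the tRNA-Arg(CCU) gene were sequenced, 100-nucleotide paired-end, from the start population and from each end population of a pooled yeast competition. The competition, in six parallel replicates, lasted 24 hours in YPD at 37°C. Fitness relative to wild type was calculated from changes in genotype frequencies. Genotypes had to have ≥ 100 starting reads, and estimates < 0.5 were set to 0.5.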
Regarding GUUCCGUUGGCGUAAUGGUUACGCGUCUCCCUCCUAAGGAGAAGACUGCGGGUUCGAGUCCUGGACGGAACG [A20U C62U U64G], the yeast fitness came to 0.603. GUUCCGUUGGCGUAAUGGUUACGCGUCUCCCUCCUAACGAGAAGACUGCCGGUUCGAGUCCCGUCCGGAACG [A20U G38C G50C A65C]: the yeast fitness is at most 0.5.

Turning to GUUCCGUUGGCGUAAUGGUUACGCGUCUCCCUCCUAAGGAGAAGACUGCGGGUUCGAGUCUCGUAUGGAACG [A20U C61U C66U], the yeast fitness is 0.559. In the case of GUUCCGUUGGCGUAAUGGUUACGCGUCUCCCUCCUAAGGAGAAGACUGCGGGUUCGAGUCCGGUACGGAACG [A20U C62G], the yeast fitness came to 0.682.

As for GUUCCGUUGGCGUAAUGGUUACGCGUCUCCCUCCUAACGAGAAGCCUGCGGGUUCGAGUGCCGUACGGAACG [A20U G38C A45C C60G], the yeast fitness is at most 0.5. The figure for GUUCCGUUGGCGUAAUGGUUACGCGUCUCCCUCUUAAGGAAAAGACUGCGGGUUCGAGUCCCGUACGGAACG [A20U C34U G41A] is at most 0.5; for GUUCCGUUGGCGUAAUGGUUACGCGUCUCCCUCUUAAGGAGAAGACUGCGGGUUCGACUCCCGUACGGAACG [A20U C34U G58C] it is at most 0.5. Consider GUUCCGUUGGCGUAAUGGUUACGCGUCUCCCUCAUAAGGAGAAGACUGCGGGUUCGAGUCCUGUACGGAACG [A20U C34A C62U], for which the yeast fitness was determined as 0.542.

Consider GUUCCGUUGGCGUAAUGGUUACGCGUCUCCCUCCUAAGGACAAGACUGCGGGUUCGAGUCCCGUACGGAACG [A20U G41C], for which the yeast fitness was 0.753. With GUUCCGUUGGCGUAAUGGUUACGCGUCUCCCUCCUAAGGAGAAGACUGCCGGUUCGAGUCCCGUACGGAACG [A20U G50C], the yeast fitness came to 0.638. The figure for GUUCCGUUGGCGUAAUGGUUACGCGUCUCCCUCCUAACGAGAAGACUGCGGGUUCGAGUCCCGUACGUAACG [A20U G38C G68U] is at most 0.5; for GUUCCGUUGGCGUAAUGGUUACGCGUCUCCCUCCUAAGGAGAAGAUUGCGGGUUCGAGUCCCGUACGGAACG [A20U C46U] it is 0.995; for GUUCCGUUGGCGUAAUGGUUACGCGUCUCCCUCCUAACGAGAAGAAUGCGGGUUCGAGUCCCGUACGGAACG [A20U G38C C46A] it is at most 0.5. Turning to GUUCCGUUGGCGUAAUGGUUACGCCUCUCCCUCCUAAGGAGAAGACUGCGGGUUCGAGUCCCGUACGGAACG [A20U G25C], the yeast fitness came out at 0.885. As to GUUCCGUUGGCGUAAUGGUUACGCGUCUCCCUCGUAAGGAGAAGACUCCGGGUUCGAGUCCCGUACGGAACG [A20U C34G G48C], the yeast fitness worked out at 0.53. As to GUUCCGUUGGCGUAAUGGUUACGCGUCUCCCUCGUCAGGAGAAGACUGCGGGUUUGAGUCCCGUACGGAACG [A20U C34G A36C C55U], the yeast fitness amounted to 0.528. For the variant GUUCCGUUGGCGUAAUGGUUACGCGUCUCCCUCCUAAGGAGAAGACUGGGGGUUCGAGUCCCGUACGGAACG [A20U C49G], the yeast fitness was found to be 0.752. GUUCCGUUGGCGUAAUGGUUACGCGUCUCCCUCCUAAGGAGAAGACUGCGGGUUCGAGUCCCCUACGGAACG [A20U G63C]: the yeast fitness was 0.649. Turning to GUUCCGUUGGCGUAAUGGUUACGCGUCUCCCUCCUAAGGAGAAGACUGCAGGUUCGAGUCCCGUACGCAACG [A20U G50A G68C], the yeast fitness is at most 0.5.

Regarding GUUCCGUUGGCGUAAUGGUUACGCCUCUCCCUCCUAAGGAGAAGACUGGGGGUUCGAGUCCCGUCCGGAUCG [A20U G25C C49G A65C A70U], the yeast fitness is at most 0.5. GUUCCGUUGGCGUAAUGGUUACGCGUCUCCCUCAUAAGGAGAAGACUGCGGGUUCGACUCCAGUACGGCACG [A20U C34A G58C C62A A69C]: the yeast fitness is at most 0.5. As for GUUCCGUUGGCGUAAUGGUUACGCGUCUCCCUCAUAAAGAGAAGACUGCGGGUUCGAGACCCGUACGGAACG [A20U C34A G38A U59A], the yeast fitness is at most 0.5. On to GUUCCGUUGGCGUAAUGGUUACGCGUCUCCCUCCUAAGGACAAGACUGCGCGUUCGAGUCCGGUACGGAACG [A20U G41C G51C C62G], for which the yeast fitness is 0.735. With GUUCCGUUGGCGUAAUGGUUACCCGUCUCCCUCCUAAGGAGAAGACUGCGGGAUUGAGUCCCGUACGGAACG [A20U G23C U53A C55U], the yeast fitness is at most 0.5. Regarding GUUCCGUUGGCGUAAUGGUUACGCGCCUCCCUCCUAAGGAGAAGACUGCGGGUUCGAGUCCCGUACGGAACG [A20U U26C], the yeast fitness amounted to 0.89. Regarding GUUCCGUUGGCGUAAUGGUUACGCGUCUCCCUCCUAAGGAGAAGACUGCAGGUUCGAGCCCCGUACGGAACG [A20U G50A U59C], the yeast fitness is 0.619. On to GUUCCGUUGGCGUAAUGGUUACGCGUCUCCCUCGUAACGAGAAGACUGCGGGUUCGAGUCCCGUACGGAACG [A20U C34G G38C], for which the yeast fitness is at most 0.5.

On to GUUCCGUUGGCGUAAUGGUUACGCCUCUCCCUCCUAGGGAGAAGACUGCGGGUUCGAGUGGCGUACGGAACG [A20U G25C A37G C60G C61G], for which the yeast fitness worked out at 0.561.

Take GUUCCGUUGGCGUAAUGGUUACGCGUCUCCCUCCUAAGGAGAACACUGCGGGUUCGAGUACCGUACGGAACG [A20U G44C C60A]: the yeast fitness was determined as 0.617. Take GUUCCGUUGGCGUAAUGGUUACGCGUCACCCUUCUAAGGAGAAGACUGCGGGUUCGAGUCCCGUACGGAACG [A20U U28A C33U]: the yeast fitness was at most 0.5. With GUUCCGUUGGCGUAAUGGUUACGCGUCUCCCUCCUAAGGAGAAGACUGCGGGUUCGAGUCCCGUACGUAACG [A20U G68U], the yeast fitness came to 0.792. As for GUUCCGUUGGCGUAAUGGUUACGCGCCUCACUCCUAAGGAGAAGACAGCGGGUUCGAGUCCCGUUCGGAACG [A20U U26C C30A U47A A65U], the yeast fitness is at most 0.5. GUUCCGUUGGCGUAAUGGUUACGCGACUCCCUCCUAAGGAGAAGACUGCGGGUUUGAGUCCCGUACGGAACG [A20U U26A C55U]: the yeast fitness was 0.747. GUUCCGUUGGCGUAAUGGUUACGCGUCUCCCUCCUAAGGAGAAGACUGCGGAUUCGAGUCCCGUACGGAACG [A20U G52A]: the yeast fitness was 0.759. As to GUUCCGUUGGCGUAAUGGUUACGCGUCUCCCUCCUAAGGAGAAGACUGCAGGUUCGAGUGCCGUACGGAACG [A20U G50A C60G], the yeast fitness is at most 0.5. Regarding GUUCCGUUGGCGUAAUGGUUACGCGUCUCCCUCCUAAGGAGAAGACUCCGGGCUCGAGUCCCGUACGCAACG [A20U G48C U53C G68C], the yeast fitness was at most 0.5.

On to GUUCCGUUGGCGUAAUGGUUACGCCUCUCCCUCCUAGGGAGAAGACUGCGGGUUCGAGUGGCGUACGGAUCG [A20U G25C A37G C60G C61G A70U], for which the yeast fitness is at most 0.5.

Source of the values: the RNAGym collection of RNA variant scans (doi:10.1126/science.aae0568).
